Laboratory results from ChEMBL document CHEMBL5150070, “Tricyclic SpiroLactams Kill Mycobacteria In Vitro and In Vivo by Inhibiting Type II NADH Dehydrogenases” (J Med Chem, 2022).
Values after ≈ are worked out from the molar mass of the structure shown. Active and inactive are the calls of the source. The calls are words filed in the database; no cut-off is given here.

Assays:
[1] = tested on: Mycobacterium tuberculosis; test: Antibiotic activity against Mycobacterium tuberculosis H37Rv assessed as reduction in bacterial cell growth by measuring resazurin reduction incubated for 6 days by fluorescence microplate based assay; type: functional; conditions: 144 h, time 6 day
[2] = Toxicity in noninfected zebrafish larvae assessed as toxic effect; design: species or system Danio rerio; conditions: in vivo
Mycobacterium marinum [3] = test: In vivo antimycobacterial efficacy in Mycobacterium marinum expressing Wasabi infected zebrafish larvae assessed as prolongation of survival treated for 4 days after 1 day post infection; type: functional, organism-based; conditions: dose 0.3-1.2 µM, time 4.0 day, DDE = dose-dependent effect
Summary of the method: (§1)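 Golden mutant or Tg(mpeg1:mCherry) zebrafish embryos were dechorionated and anaesthetised in 0.016% tricaine. At 30 hpf, 2–3 nL containing about 200–250 cfu of Wasabi-expressing M. marinum M (pTEC15) was injected into the caudal vein. The inoculum was confirmed by plating on 7H10. Embryos were kept in E3 at 28.5 °C, 12 per well, to follow infection and survival.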

Mycobacterium marinum [4] = test: In vivo antimycobacterial efficacy in Mycobacterium marinum expressing Wasabi infected zebrafish larvae assessed as prolongation of survival time at 4.8 uM treated for 4 days after 1 day post infection; type: functional; conditions: time 4 day
[5] = tested on: Mycobacterium tuberculosis; test: Antimycobacterial activity against Mycobacterium tuberculosis H37Rv assessed as reduction in bacterial cell growth by measuring resazurin reduction incubated for 6 days by fluorescence microplate based assay; type: functional; conditions: time 6 day
Mycobacterium marinum [6] = test: Antibiotic activity against Mycobacterium marinum M strain assessed as reduction in bacterial cell growth by measuring resazurin reduction incubated for 6 days by fluorescence microplate based assay; type: functional; conditions: 144 h, time 6 day
Staphylococcus aureus = test: Antibiotic activity against Staphylococcus aureus SH1000 assessed as reduction in bacterial cell growth by measuring resazurin reduction incubated for 6 days by fluorescence microplate based assay; type: functional; conditions: SH1000, 144 h, time 6 day
Summary of the method: (§2)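 E. coli BW25113, E. coli ΔtolC and S. aureus SH1000 were cultured and tested in cation-adjusted Mueller Hinton II broth. Viability was read by adding resazurin and measuring resorufin fluorescence at Ex 530 nm / Em 590 nm.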

Acinetobacter baumannii = test: Antibiotic activity against Acinetobacter baumannii LMG-17978 assessed as reduction in bacterial cell growth by measuring resazurin reduction incubated for 6 days by fluorescence microplate based assay; type: functional; conditions: LMG-17978, 144 h, time 6 day
Mycobacterium avium = test: Antibiotic activity against Mycobacterium avium TMC 724, ATCC-25291 assessed as reduction in bacterial cell growth by measuring resazurin reduction incubated for 6 days by fluorescence microplate based assay; type: functional; conditions: TMC 724, ATCC-25291, 144 h, time 6 day
[7] = tested on: Mycolicibacterium smegmatis; test: Antibiotic activity against Mycobacterium smegmatis mc2155 assessed as reduction in bacterial cell growth by measuring resazurin reduction incubated for 6 days by fluorescence microplate based assay; type: functional; conditions: mc2155, 144 h, time 6 day
[8] = tested on: Mycobacterium tuberculosis; test: Bactericidal activity against Non-replicating Mycobacterium tuberculosis ss18b-lux model assessed as decrease in luminescence at 10 to 10000 nM; type: functional, organism-based; conditions: dose 10-10000 nM, TDE = time-dependent effect
Summary of the method: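 Non-replicating streptomycin-starved 18b-lux (14-day starvation) diluted to OD600 0.15 in white 96-well plates with compound and incubated at 37°C. Luminescence read on days 1, 2, 5 and 7 and expressed relative to no-antibiotic controls (n ≥ 3).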

Mycobacterium marinum [9] = test: In vivo antimycobacterial efficacy in Mycobacterium marinum expressing Wasabi infected zebrafish larvae assessed as prevention of bacterial infection foci at 0.25 to 2 ug/ml treated for 2 to 4 days after 1 day post infection; type: functional, organism-based; conditions: dose 0.25-2 µg/ml, time 2-4 day; summary of the method: as §1
[10] = Toxicity in noninfected zebrafish larvae assessed as larval development; design: species or system Danio rerio; conditions: in vivo
[11] = tested on: Mycobacteroides abscessus; test: Antibiotic activity against Mycobacterium abscessus CIP104536, Smooth variant assessed as reduction in bacterial cell growth by measuring resazurin reduction incubated for 6 days by fluorescence microplate based assay; type: functional; conditions: 144 h, time 6 day
[12] = tested on: Mycobacterium tuberculosis; test: Bactericidal activity against replicating Mycobacterium tuberculosis H37Rv assessed as reduction in colony forming unit measured at 2 to 4 times of MIC after 1 to 2 weeks; type: functional; conditions: time 1-2 weeks
Summary of the method: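 Mid-log H37Rv in 7H9-GTy-OADC diluted to OD600 0.02 (~1×10⁶ cfu/mL) and exposed to compound in 96-well replica plates for 1 or 2 weeks. For the 3 lowest concentrations without visible growth, serial 10-fold dilutions plated on 7H11-OADC and cfu counted over 6 weeks at 37°C. Four independent experiments; log10 cfu/mL ± SD.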

Pseudomonas aeruginosa = test: Antibiotic activity against Pseudomonas aeruginosa POA1 assessed as reduction in bacterial cell growth by measuring resazurin reduction incubated for 6 days by fluorescence microplate based assay; type: functional; conditions: POA1, 144 h, time 6 day
[13] = tested on: Mycobacterium tuberculosis; test: Bactericidal activity against Non-replicating Mycobacterium tuberculosis ss18b-lux assessed as bacterial killing by measuring CFU after 1 week; type: functional, organism-based; conditions: time 1.0 weeks, DDE = dose-dependent effect
Summary of the method: (§3)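 Streptomycin-dependent 18b-lux starved of streptomycin for 14 days (OD600 reset to 0.2 on days 7 and 13) to become non-replicating. Diluted to OD600 0.15 on dispensed compound and held at 37°C. On day 7, active wells plated on 7H11-OADC with 50 µg/mL streptomycin and incubated up to 8 weeks for cfu.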

Bacillus subtilis = test: Antibiotic activity against Bacillus subtilis ATCC6633 assessed as reduction in bacterial cell growth by measuring resazurin reduction incubated for 6 days by fluorescence microplate based assay; type: functional; conditions: ATCC6633, 144 h, time 6 day
[14] = Octanol/PBS partition coefficient, logD of compound at pH 7.4 measured after 2 hrs by shake flask method; type: physicochemical; conditions: octanol/water, pH 7.4, 2 h
Summary of the method: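 A 10 mM DMSO stock was diluted 50-fold into 1:1 octanol:PBS pH 7.4 and shaken gently for 2 h at room temperature. Each phase was diluted 50-fold in MeOH and quantified by LC-MS/MS. LogD = log of the octanol/PBS concentration ratio from mass signals. Run in triplicate.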

Mycobacterium marinum [15] = test: In vivo antimycobacterial efficacy in Mycobacterium marinum expressing Wasabi infected zebrafish larvae assessed as prolongation of survival at 9.6 uM treated for 4 days after 1 day post infection; type: functional, organism-based; conditions: time 4.0 day; summary of the method: as §1
Mycobacterium marinum [16] = test: In vivo antimycobacterial efficacy in Mycobacterium marinum expressing Wasabi infected zebrafish larvae assessed as prevention of bacterial load using fluorescence pixel count determination at 0.5 ug/ml treated for 2 to 4 days after 1 day post infection; type: functional, organism-based; conditions: dose 0.5 µg/ml, time 2-4 day; summary of the method: as §1
[17] = tested on: Mycobacterium tuberculosis; test: Inhibition of Ndh2 in Mycobacterium tuberculosis assessed as increase in NADH/NAD+ ratio at 600 nM measured after 24 hrs
Summary of the method: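 Mid-log H37Rv diluted to OD600 0.3 and exposed to compound at 37°C for 2 and 24 h. Pellets extracted in 0.2 M HCl (NAD⁺) or 0.2 M NaOH (NADH), bead-milled, heated 55°C 10 min, neutralised. NAD/NADH-Glo luminescence read against an NADH standard curve, corrected for OD600. Three independent experiments, duplicate technical replicates.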

[18] = tested on: Mycobacteroides abscessus; test: Antibiotic activity against Mycobacterium abscessus CIP104536, Rough variant assessed as reduction in bacterial cell growth by measuring resazurin reduction incubated for 6 days by fluorescence microplate based assay; type: functional; conditions: 144 h, time 6 day
Klebsiella pneumoniae = test: Antibiotic activity against Klebsiella pneumoniae LMG 2095 assessed as reduction in bacterial cell growth by measuring resazurin reduction incubated for 6 days by fluorescence microplate based assay; type: functional; conditions: LMG 2095, 144 h, time 6 day
[19] = tested on: Mycobacterium tuberculosis; test: Inhibition of Ndh2 in Mycobacterium tuberculosis assessed as decrease in ATP concentration measured after 24 hrs; conditions: DDE = dose-dependent effect
Summary of the method: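 Log-phase H37Rv diluted to OD600 0.01 in complete 7H9 and exposed in 96-well plates to compound added from a 100× DMSO stock, at 37°C. ATP measured with BacTiter-Glo luminescence after 4 and 24 h; three independent experiments.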

Escherichia coli [20] = test: Antibiotic activity against Escherichia coli BW25113 assessed as reduction in bacterial cell growth by measuring resazurin reduction incubated for 6 days by fluorescence microplate based assay; type: functional; conditions: BW25113, 144 h, time 6 day; summary of the method: as §2
[21] = tested on: Mycobacterium tuberculosis; test: Bactericidal activity against Non-replicating Mycobacterium tuberculosis ss18b-lux assessed as decrease in colony forming unit measured at 4.8 uM after 1 weeks; type: functional; summary of the method: as §3
Escherichia coli [22] = test: Antibiotic activity against Escherichia coli deltatolC BW25113 deltatolC assessed as reduction in bacterial cell growth by measuring resazurin reduction incubated for 6 days by fluorescence microplate based assay; type: functional; conditions: 144 h, time 6 day; summary of the method: as §2
Mycobacterium marinum [23] = test: in vivo antimycobacterial efficacy in Mycobacterium marinum infected zebrafish larvae assessed as reduction in bacterial burden at 0.25 to 2 micog/ml measured after 2 to 4 days off post infection; type: functional, organism-based; conditions: time 2-4 day
[24] = Metabolic stability in mouse liver microsomes; type: ADME, Microsome
[25] = tested on: Mycobacterium tuberculosis; test: Antimycobacterial activity against Mycobacterium tuberculosis H37Rv infected in human A-THP1 macrophages assessed as viability of infected macrophages incubated for 96 hrs by fluorescence microplate assay; type: functional, organism-based
Summary of the method: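 THP-1 cells differentiated with 50 ng/mL PMA for 72 h, infected with log-phase H37Rv (MOI 10, 2 h), and extracellular bacteria killed with 50 µg/mL amikacin for 1 h. Cells detached and seeded at 5×10⁵/mL in RPMI-10% FBS with PMA onto pre-dispensed compound, 96 h at 37°C, 5% CO₂. Macrophage viability by 0.05% resazurin fluorescence.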

[26] = target: T1, Type II NADH:quinone oxidoreductase NdhA (Mycobacterium tuberculosis, UniProt P95200); test: Inhibition of Mycobacterium smegmatis MC2 155 recombinant ndhA assessed as rate of NADH oxidation in the presence of an electron acceptor menadione; design: species or system Mycolicibacterium smegmatis
T1 sequence (P95200 whole entry): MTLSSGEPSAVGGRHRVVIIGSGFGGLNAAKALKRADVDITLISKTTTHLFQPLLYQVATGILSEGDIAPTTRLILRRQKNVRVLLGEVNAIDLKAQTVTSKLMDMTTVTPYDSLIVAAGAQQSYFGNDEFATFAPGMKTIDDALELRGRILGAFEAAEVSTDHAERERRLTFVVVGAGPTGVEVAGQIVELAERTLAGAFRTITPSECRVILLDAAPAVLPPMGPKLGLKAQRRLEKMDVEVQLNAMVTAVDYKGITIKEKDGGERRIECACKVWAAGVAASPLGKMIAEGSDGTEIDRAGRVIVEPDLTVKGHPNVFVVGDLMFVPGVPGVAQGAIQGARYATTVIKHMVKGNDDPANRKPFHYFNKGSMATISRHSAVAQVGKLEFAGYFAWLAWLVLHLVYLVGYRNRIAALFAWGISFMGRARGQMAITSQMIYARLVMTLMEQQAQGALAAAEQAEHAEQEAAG

[27] = target: Type II NADH:quinone oxidoreductase Ndh (Mycobacterium tuberculosis, UniProt P95160); test: Inhibition of Mycobacterium tuberculosis recombinant type II NADH dehydrogenase ndh expressed in Escherichia coli assessed as rate of NADH oxidation in the presence of an electron acceptor menadione
Summary of the method: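 Purified N-terminal MBP-tagged Mtb Ndh (Rv1854c) expressed in E. coli, 70 nM, with 500 µM NADH in 50 mM HEPES pH 7.1 (K₂HPO₄). Compound pre-incubated 15 min at 25°C, reaction started with 100 µM menadione. NADH oxidation followed at 340 nm every 60 s. Rate taken from linear slope; IC50 is the mean ± SD of at least 3 independent experiments.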

Chain of Type II NADH:quinone oxidoreductase Ndh (P95160 whole entry): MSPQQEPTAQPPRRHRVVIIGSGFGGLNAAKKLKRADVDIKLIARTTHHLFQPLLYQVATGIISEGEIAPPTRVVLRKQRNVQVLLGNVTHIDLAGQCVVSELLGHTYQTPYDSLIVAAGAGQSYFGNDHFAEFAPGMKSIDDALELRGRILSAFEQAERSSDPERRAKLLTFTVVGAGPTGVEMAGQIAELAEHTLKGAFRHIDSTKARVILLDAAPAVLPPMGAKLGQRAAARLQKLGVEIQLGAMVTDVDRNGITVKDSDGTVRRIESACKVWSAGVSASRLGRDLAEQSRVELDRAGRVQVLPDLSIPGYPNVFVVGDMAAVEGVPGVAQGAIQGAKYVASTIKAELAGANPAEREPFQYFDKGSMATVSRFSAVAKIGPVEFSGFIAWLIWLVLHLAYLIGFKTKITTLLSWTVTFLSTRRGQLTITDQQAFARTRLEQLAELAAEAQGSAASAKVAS

SMILES: CC(C)[C@H]1CO[C@]23CCN(Cc4ccc(OC(F)(F)F)cc4)C[C@H]2CCC(=O)N13
- MIC [1]: 0.13 µM (≈ 0.0536 µg/mL)
- Activity [2]: Non-Toxic
- Activity (Mycobacterium marinum [3]): Dde
- Time (Mycobacterium marinum [4]): 3 days
- MIC98 [5]: 0.13 µM (≈ 0.0536 µg/mL)
- MIC (Mycobacterium marinum [6]): 0.16 µM (≈ 0.066 µg/mL)
- MIC (Staphylococcus aureus): > 100 µM
- MIC (Acinetobacter baumannii): > 100 µM
- MIC (Mycobacterium avium): 0.38 µM (≈ 0.157 µg/mL)
- MIC [7]: 1.3 µM (≈ 0.536 µg/mL)
- Activity [8]: Tde
- Activity (Mycobacterium marinum [9]): Active
- Activity [10]: Non-Toxic
- MIC [11]: 8.1 µM (≈ 3.34 µg/mL)
- Activity [12]: 0.8 log10CFU
- MIC (Pseudomonas aeruginosa): > 100 µM
- Activity [13]: Dde
- MIC (Bacillus subtilis): > 100 µM
- logD [14]: 3.9
- Activity (Mycobacterium marinum [15]): Active
- Activity (Mycobacterium marinum [16]): Active
- inhibition [17]: Active
- MIC [18]: 8.1 µM (≈ 3.34 µg/mL)
- MIC (Klebsiella pneumoniae): > 100 µM
- inhibition [19]: Dde
- MIC (Escherichia coli [20]): > 100 µM
- Activity [21]: 1 log10CFU
- MIC (Escherichia coli [22]): 100 µM (≈ 41.2 µg/mL)
- Activity (Mycobacterium marinum [23]): Active
- Drug metabolism [24]: Metabolite_Detected
- IC50 [25]: 360 nM

SMILES: CC[C@H](C)[C@H]1CO[C@]23CCN(Cc4ccccc4)C[C@H]2CCC(=O)N13
- MIC98 [5]: 9.5 µM (≈ 3.25 µg/mL)

SMILES: CC(C)[C@H]1CO[C@]23CCN(Cc4ccc(C(F)(F)F)nc4)C[C@H]2CCC(=O)N13
- Activity [2]: Non-Toxic
- Activity (Mycobacterium marinum [3]): Dde
- Time (Mycobacterium marinum [4]): 3 days
- MIC98 [5]: 0.59 µM (≈ 0.234 µg/mL)
- Activity [10]: Non-Toxic
- logD [14]: 2.7
- IC50 [26]: 330 nM
- IC50 [27]: 32 nM
- Activity (Mycobacterium marinum [23]): Active
- IC50 [25]: 2400 nM
